Experimental data published in ChEMBL document CHEMBL1156778, “Synthesis and structure-activity studies of biphenyl analogues of the tuberculosis drug (6S)-2-nitro-6-{[4-(trifluoromethoxy)benzyl]oxy}-6,7-dihydro-5H-imidazo[2,1-b][1,3]oxazine (PA-824)” (J Med Chem, 2010).
≈ marks a conversion by molar mass, not a printed value.

Tests used:
[1] = tested on: Mycobacterium tuberculosis; assay: Antitubercular activity against Mycobacterium tuberculosis H37Rv in aerobic condition after 7 days by microplate alamar blue assay; assay type: functional; conditions: 168 h
In short: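 M. tuberculosis H37Rv, replicating culture; 8-day microplate assay with Alamar blue added on day 7 to read growth. […] Mean of at least two independent determinations ± SD.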

[2] = tested on: Mycobacterium tuberculosis; assay: Antitubercular activity against Mycobacterium tuberculosis H37Rv in anaerobic condition after 7 days by low oxygen recovery assay; assay type: functional; conditions: 168 h
[3] = tested on: Vero; assay: Cytotoxicity against african green monkey Vero cells after 72 hrs by MTS assay; assay type: cell-based; conditions: Chlorocebus sabaeus
In short: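 VERO cells (CCL-81), 72 h exposure, tetrazolium dye read-out.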

Row | Compound | MIC [1] | MIC [2] | IC50 [3]
1 | COc1ccc(-c2ccccc2CO[C@@H]2COc3nc([N+](=O)[O-])cn3C2)cc1F | 1.8 µM (≈ 0.719 µg/mL) | 3.8 µM (≈ 1.52 µg/mL) | > 125 µM
2 | O=[N+]([O-])c1cn2c(n1)OC[C@@H](OCc1ccc(-c3cccc(OC(F)(F)F)c3)cc1)C2 | 0.077 µM (≈ 0.0335 µg/mL) | 1.4 µM (≈ 0.61 µg/mL) | > 125 µM
3 | CS(=O)(=O)c1ccc(-c2ccc(CO[C@@H]3COc4nc([N+](=O)[O-])cn4C3)cc2)cc1 | 0.67 µM (≈ 0.288 µg/mL) | 14 µM (≈ 6.01 µg/mL) | > 125 µM
4 | CC(=O)c1ccc(-c2ccccc2CO[C@@H]2COc3nc([N+](=O)[O-])cn3C2)cc1 | 17 µM (≈ 6.69 µg/mL) | 36 µM (≈ 14.2 µg/mL) | > 125 µM
5 | N#Cc1cccc(-c2ccccc2CO[C@@H]2COc3nc([N+](=O)[O-])cn3C2)c1 | 0.8 µM (≈ 0.301 µg/mL) | 8.2 µM (≈ 3.09 µg/mL) | > 125 µM
6 | O=[N+]([O-])c1cn2c(n1)OC[C@@H](OCc1cccc(-c3cccc(C(F)(F)F)c3)c1)C2 | 0.34 µM (≈ 0.143 µg/mL) | 2.9 µM (≈ 1.22 µg/mL) | > 125 µM
7 | COc1cc(OC)cc(-c2ccc(CO[C@@H]3COc4nc([N+](=O)[O-])cn4C3)cc2)c1 | 0.28 µM (≈ 0.115 µg/mL) | 0.79 µM (≈ 0.325 µg/mL) | > 125 µM
8 | O=Cc1ccc(-c2ccc(CO[C@@H]3COc4nc([N+](=O)[O-])cn4C3)cc2)cc1 | 0.2 µM (≈ 0.0759 µg/mL) | 1 µM (≈ 0.379 µg/mL) | > 125 µM
9 | O=[N+]([O-])c1cn2c(n1)OC[C@@H](OCc1ccc(-c3ccc(Cl)cc3)cc1)C2 | 0.015 µM (≈ 0.00579 µg/mL) | 2.7 µM (≈ 1.04 µg/mL) | > 125 µM
10 | COc1ccc(-c2ccc(CO[C@@H]3COc4nc([N+](=O)[O-])cn4C3)cc2)cc1 | 0.065 µM (≈ 0.0248 µg/mL) | 6.8 µM (≈ 2.59 µg/mL) | > 125 µM
11 | O=[N+]([O-])c1cn2c(n1)OC[C@@H](OCc1ccc(-c3cccc(Cl)c3)cc1)C2 | 0.06 µM (≈ 0.0231 µg/mL) | 1.6 µM (≈ 0.617 µg/mL) | > 125 µM
12 | O=[N+]([O-])c1cn2c(n1)OC[C@@H](OCc1ccc(-c3cc(F)c(F)c(F)c3)cc1)C2 | 0.04 µM (≈ 0.0162 µg/mL) | 0.76 µM (≈ 0.308 µg/mL) | > 125 µM
13 | COc1cc(C)c(-c2ccc(CO[C@@H]3COc4nc([N+](=O)[O-])cn4C3)cc2)c(C)c1 | 0.58 µM (≈ 0.237 µg/mL) | 0.94 µM (≈ 0.385 µg/mL) | > 125 µM
14 | O=[N+]([O-])c1cn2c(n1)OC[C@@H](OCc1ccc(-c3ccc4ccccc4c3)cc1)C2 | 0.045 µM (≈ 0.0181 µg/mL) | 0.87 µM (≈ 0.349 µg/mL) | > 125 µM
15 | O=[N+]([O-])c1cn2c(n1)OC[C@@H](OCc1ccccc1-c1ccccc1OC(F)(F)F)C2 | 1.2 µM (≈ 0.522 µg/mL) | 6.2 µM (≈ 2.7 µg/mL) | > 125 µM
16 | O=[N+]([O-])c1cn2c(n1)OC[C@@H](OCc1ccc(-c3ccc(O)cc3)cc1)C2 | 0.64 µM (≈ 0.235 µg/mL) | 4.3 µM (≈ 1.58 µg/mL) | > 125 µM
17 | Nc1ccc(-c2ccc(CO[C@@H]3COc4nc([N+](=O)[O-])cn4C3)cc2)cc1 | 0.49 µM (≈ 0.18 µg/mL) | 1.9 µM (≈ 0.696 µg/mL) | > 125 µM
18 | CSc1ccc(-c2ccc(CO[C@@H]3COc4nc([N+](=O)[O-])cn4C3)cc2)cc1 | 0.075 µM (≈ 0.0298 µg/mL) | 0.95 µM (≈ 0.378 µg/mL) | > 125 µM
19 | CC(C)Oc1ccc(-c2ccc(CO[C@@H]3COc4nc([N+](=O)[O-])cn4C3)cc2)cc1 | 0.25 µM (≈ 0.102 µg/mL) | 3.8 µM (≈ 1.56 µg/mL) | > 125 µM
20 | CC(C)c1cccc(-c2ccc(CO[C@@H]3COc4nc([N+](=O)[O-])cn4C3)cc2)c1 | 0.14 µM (≈ 0.0551 µg/mL) | 4.2 µM (≈ 1.65 µg/mL) | > 125 µM
21 | O=[N+]([O-])c1cn2c(n1)OC[C@@H](OCc1ccc(-c3ccc(F)c(F)c3)cc1)C2 | 0.03 µM (≈ 0.0116 µg/mL) | 1.2 µM (≈ 0.465 µg/mL) | > 125 µM
22 | O=[N+]([O-])c1cn2c(n1)OC[C@@H](OCc1ccc(-c3ccc(CO)cc3)cc1)C2 | 0.54 µM (≈ 0.206 µg/mL) | 3.7 µM (≈ 1.41 µg/mL) | > 125 µM
23 | CSc1cccc(-c2cccc(CO[C@@H]3COc4nc([N+](=O)[O-])cn4C3)c2)c1 | 0.07 µM (≈ 0.0278 µg/mL) | 1.4 µM (≈ 0.556 µg/mL) | > 125 µM
